From PubChem BioAssay
STAT1 act-1 – STAT1 signaling activation; activation (% of control), % at 5.5 µM; NIH 3T3 STAT1-luciferase reporter, IFN-gamma, luminescence; 100% = IFN-gamma alone, no compound; hit rate 2.6% among 200,000; AID 932;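 active = activation above the screen-wide mean activation plus 3 SD, cut at about 130% in these data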;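 note: raw ratio to IFN-gamma control signal so 100% means no change and 0% no light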
STAT3 act-1 – activators of IL-6 induced STAT3 signaling; U3A cells, IL-6 STAT3-luciferase reporter, luminescence; 100% = signal with IL-6 EC80 alone; activation (% of control), % at 5.6 µM; hit rate 0.91% among 190,000;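 active = activation above the screen-wide mean of compound activation plus 3 SD, cut at about 130% in these data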;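 note: 0% = background luminescence of wells with medium and substrate only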
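Assay system – human STAT1-deficient U3A cells with stable STAT3-luciferase reporter · Also added – IL-6 (33 ng/mL) · Schedule – compound 1 h, then IL-6 6 h at 37 °C · Technique – reporter luminescence signal · Evaluation – % activation versus median of IL-6-stimulated wells · Benchmarks – IL-6-only wells as 100% reference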
NF-kB expr up – compounds increasing NF-kB expression in human neuronal cells. NF-kB reporter expression; stronger effect = higher value. fold change at 12.5 µM. hit rate 1.6% among 190,000. AID 1239; in the data active = fold change above about 3.3
APP 5'UTR act – APP 5'UTR luciferase reporter activation; SH-SY5Y APP 5'UTR luciferase reporter, luminescence; zero percent = DMSO vehicle wells; activation, % at 2 µM; AID 1276; hit rate 1% among 190,000;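 active = activation above a set limit, based on mean plus 3 SD of controls, cut at about 140% in these data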
STAT3 inh – inhibitors of IL-6 induced STAT3 signaling | U3A cells, IL-6 STAT3-luciferase reporter, luminescence; host cell line lacks STAT1 | inhibition, % at 5.5 µM | hit rate 0.89% among 190,000;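 active = inhibition above the mean inhibition across all screened compounds plus 3 SD, cut at about 44% in these data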;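 note: 0% = DMSO only wells and 100% = 100 µM nifuroxazide control wells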
STAT1 inh – inhibitors of IFN-gamma induced STAT1 signaling. NIH 3T3 STAT1-luciferase reporter, luminescence. inhibition, % at 5.5 µM. hit rate 0.35% among 200,000. AID 920;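 active = inhibition above a set limit, the mean inhibition across all tested compounds plus 3 SD, cut at about 34% in these data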;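 note: 0% = IFN-gamma with DMSO and 100% = IFN-gamma with 300 µM nifuroxazide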
STAT3 act-2 – confirmation of STAT3 signaling activators | shares compounds with STAT3 act-1 | U3A STAT3-luciferase reporter, IL-6 potentiation, luminescence; U3A cells lack STAT1; 100 means same as IL-6 alone | potentiation (% of control), % at 5.7 µM | hit rate 64% among 1,200;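 active = percent activation of the STAT3 luciferase reporter above a set limit taken from the earlier primary screen, cut at about 130% in these data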;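 note: 0% = background signal of medium plus substrate and 100% = median of IL-6 with DMSO wells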
NFkB act 2 – counter-screen for STAT3 activators: NF-kappaB activation; shares compounds with STAT3 act-1; human cells, NF-kappaB reporter activation; activation (% of control), % at 5.7 µM; hit rate 11% among 1,200; AID 1309; in the data active = activation above about 120%;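 note: reporter induced by TNF-alpha stimulation; 100% = median of stimulated DMSO wells and 0% = no signal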
STAT1 act-2 – STAT1 activation in STAT3 activator counter-screen | shares compounds with STAT3 act-1 | hit rate 13% among 1,200 | AID 1318 | NIH 3T3 STAT1-luciferase reporter, IFN-gamma, luminescence | activation (% of control), % at 5.7 µM;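 active = activation above the solvent-only control well mean plus 3 SD, set per screening run, cut at about 120% in these data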;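 note: 100% = IFN-gamma with DMSO median signal so 100% means no change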
The depositor's hits bear a star; · = not tested or not shown. Sampled rows, rich in hits. Any-hit rate of the full collection: about 5.1%.

SMILES	STAT1 act-1	STAT3 act-1	NF-kB expr up	APP 5'UTR act	STAT3 inh	STAT1 inh	STAT3 act-2	NFkB act 2	STAT1 act-2
C=C1C(C(=O)Nc2cccc(OC)c2)C1C(=O)Nc1cccc(OC)c1 (centres undefined)	93	90	1	10	15	6	·	·	·
COc1ccccc1-c1nnc(SCC(=O)O)n1C	100	164*	1.2	10	-66	0	153*	109	106
Cc1cccc(Nc2nnc(SC/C(O)=C(\C#N)c3nc4ccccc4[nH]3)s2)c1	91	143*	0.92	0	-55	10	153*	102	95
O=C(Nc1ccc(F)cc1)c1ccccc1NS(=O)(=O)N1CCCC1	96	99	0.99	4	13	4	·	·	·
COc1ccc(-c2csc(NC(=S)NC(=O)/C=C/c3ccco3)n2)cc1OC	96	100	1.3	-75	3	4	·	·	·
COc1ccc(S(=O)(=O)N2Cc3ccccc3CC2C(=O)Nc2nccs2)cc1 (centres undefined)	121	140*	1.6	180*	-46	-23	110	112	120
O=C(Cc1c[nH]c2ccccc12)Nc1nnc(C2CC2)s1	87	137*	0.95	-9	-35	13	168*	102	84
Cc1ccc(C)c(/C=N/Nc2ccccn2)c1	125	140*	1.6	22	-49	-27	127	106	128*
COc1ccc(N2C(=O)CC3(CCCC3)CC2=O)cc1	94	106	1	·	-7	7	·	·	·
Cc1ccc(C2CN(c3ccccc3)CC2C(=O)c2ccc(F)cc2)cc1 (centres undefined)	89	98	0.86	6	7	12	·	·	·
COc1cc(OC)cc(C(=O)N[C@H](C(=O)NCc2cccs2)C(C)C)c1	90	107	1	3	-3	8	·	·	·
Cc1ccc(-c2cc(-c3cccs3)[nH]n2)c(O)c1	106	164*	8.1*	119	-72	-6	140*	127*	96
CC1(C)OC(=O)N(c2ccccc2)C12C=Cc1c(ccc3ccccc13)O2 (centres undefined)	95	99	0.88	1	2	6	·	·	·
O=C(Nc1ccccc1C(=O)N1CCOCC1)c1noc2c1CCCC2	102	111	1	-22	-10	-4	·	·	·
COc1ccc(NC(=O)CN2CCC(C(N)=O)(N3CCCCC3)CC2)c(OC)c1	97	99	0.97	9	6	-1	·	·	·
Cc1cc(C)c(C)c(N=Nc2nc3ccccc3n2C)c1C	107	83	1.5	56	21	-8	·	·	·
CC(=O)NCCn1c(SCc2cccc([N+](=O)[O-])c2)nc2ccccc2c1=O	101	107	0.94	9	5	-1	·	·	·
Clc1cccc(Oc2ncc(CN3CCOCC3)s2)c1	110	102	1.4	-1	8	-11	·	·	·
Cc1ccc(N(CC(=O)Nc2ccccc2-c2ccccc2)S(=O)(=O)c2ccccc2)c(C)c1	105	104	0.98	24	0	-5	·	·	·
COc1cc2c(cc1NC(=S)Nc1cccc(C(F)(F)F)c1)oc1ccccc12	102	109	1	-6	-2	-2	·	·	·
COc1ccc(C(=O)C2CCCN(Cc3c[nH]c4ccccc34)C2)c(OC)c1 (centres undefined)	90	142*	1.1	-8	-44	10	141*	104	100
C/C(=N\NC(=O)c1cccs1)c1cccnc1	115	100	1.6	11	5	-16	·	·	·
COC(=O)C1=C(C)NC2=C(C(=O)CCC2)C1c1coc2ccccc2c1=O (centres undefined)	86	139*	0.9	-13	-39	14	147*	107	110
N#C/C(=C\c1ccccc1[N+](=O)[O-])c1nc(C2CC2)cs1	106	146*	2.8	18	-48	-7	154*	106	110
CCN(CCCn1c(=S)[nH]c2ccc(N3CCOCC3)cc2c1=O)c1ccccc1	90	96	1.1	8	16	10	·	·	·
SMILES	STAT1 act-1	STAT3 act-1	NF-kB expr up	APP 5'UTR act	STAT3 inh	STAT1 inh	STAT3 act-2	NFkB act 2	STAT1 act-2
OC1CCN(c2c3c(nc4cc(-c5ccc(F)cc5)nn24)CCC3)CC1	95	85	0.68	-10	21	5	·	·	·
N#CC1=C(N)Oc2c(ccc3ccccc23)C1c1ccsc1 (centres undefined)	117	138*	1.5	57	-47	-19	106	115	110
Cc1cccc(-c2nnn3c2nc(NCCc2ccc(S(N)(=O)=O)cc2)c2ccccc23)c1	99	145*	0.41	17	-54	1	155*	102	112
Cc1ccccc1C1c2[nH]c3ccccc3c2CCN1CCCn1cccn1 (centres undefined)	92	152*	0.96	-16	-51	6	148*	104	90
C/C(=N\NC(=O)C1COc2ccccc2O1)c1ccc(N2CCOCC2)cc1 (centres undefined)	102	89	0.86	3	16	-3	·	·	·
Cc1ccc(-c2nc3ccccc3n3nnnc23)cc1	101	174*	2	82	-84	-5	185*	131*	148*
Cc1ccc(NC(=O)c2cc(N3CCOCC3)nc3ccccc23)cc1	97	153*	0.66	3	-54	3	146*	102	97
CCOC(=O)c1sc(Nc2ccccc2)nc1C	120	110	2.4	68	-11	-32	·	·	·
CC(=O)n1cc(C(C[N+](=O)[O-])SCCN)c2ccccc21 (centres undefined)	98	141*	1.1	4	-47	2	138*	113	98
O=C(/C(=C(\[O-])c1ccccc1)[n+]1ccc2ccccc2c1)c1ccc(Cl)cc1	98	152*	0.72	9	-53	3	156*	110	106
CC1=NN(c2ccccc2)C(=O)/C1=C/c1ccc[nH]1	107	150*	1.3	32	-65	-8	160*	120	117
Cc1cc(NS(=O)(=O)c2ccc(NC(=O)c3oc4ccccc4c3C)cc2)no1	103	145*	1	-20	-53	-3	129	106	102
CCOC(=O)Cn1c(=O)c(-c2ccccc2NCc2ccccc2)nc2ccccc21	98	136*	·	9	-39	2	127	98	95
O=C(c1cc2c(s1)CCCC2)N1CCN(c2ccccc2)CC1	106	99	1.3	15	12	-8	·	·	·
COc1ccc(Cl)cc1NC(=O)Nc1ccc(Br)cn1	92	160*	1	-8	-72	7	144*	101	90
CCc1nc2c(c(=O)c3ccccc3n2C)c(=O)n1CCc1ccc(OC)cc1	110	144*	0.61	-12	-52	-11	202*	92	113
